TRPC4 agonist – TRPC4 (mouse) channel activation; 310,000 compounds, 0.49% hits; HEK293 TRPC4beta/mu-opioid, Fluo4 calcium fluorescence; hits give high values; Q9QUQ5; B-score at 10 µM;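 active = B-score above 5 SD of library B-scores, and initial fluorescence ratio not above library mean plus 5 SD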;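 note: positive B-score marks a calcium rise read as TRPC4 activation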
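Technique: kinetic Fluo4 calcium fluorescence; Test system: TRPC4beta and mu-opioid receptor HEK293 stable cells; Measure: B-scored integrated calcium fluorescence ratio; Benchmarks: low control buffer alone, high control maximal DAMGO; Schedule: 45 min room-temperature Fluo4 loading, 110 s read.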
TRPC6 act – mouse TRPC6 channel activation | Q61143 | HEK293-TRPC6 membrane potential dye fluorescence; hits give high values | B-score at 10 µM | 310,000 compounds, 0.13% hits | AID 2550;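 active = B-score of the integrated fluorescence ratio above library mean plus 3 SD, and starting fluorescence ratio within library mean plus 5 SD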;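 note: higher score means more depolarization so channel activation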
TRPC4 block – blocks the mouse TRPC4 cation channel; Q9QUQ5; HEK293 TRPC4beta/mu-opioid, DAMGO-evoked Fluo4 calcium flux; hits give low values; B-score at 10 µM; 300,000 compounds, 0.39% hits;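 active = B-score over 3 SD under the library average, no early fluorescence shift, positive overall ratio signal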
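Material: HEK293 cells with stable TRPC4beta plus mu-opioid receptor expression / Probe or stimulus: DAMGO in two steps, submaximal then maximal / Compound: single concentration per test compound / Technique: kinetic Fluo4 fluorescence imaging of calcium influx / Read-out: per-well B score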
TRPC4 potent – TRPC4 (mouse) allosteric potentiation. Q9QUQ5. HEK293 TRPC4beta/mu-opioid, DAMGO EC20, Fluo-4 Ca2+ flux; hits give high values. B-score at 10 µM. 310,000 compounds, 0.42% hits. AID 2227;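 active = B-score of calcium response area above 5 SD of library B-scores, with initial fluorescence ratio within 5 SD of library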;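 note: B-score of integrated fluorescence ratio over time as area under calcium response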
TRPC6 inhibitor – blocks the mouse TRPC6 cation channel. 310,000 compounds, 1.1% hits. AID 2553. HEK293-TRPC6, membrane potential dye, ACh-evoked depolarization; hits give low values. B-score at 10 µM;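 active = B-score under library mean minus 3 SD, initial fluorescence not abnormally high, positive integrated signal ratio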;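 note: B-score derived from integrated fluorescence ratio over the kinetic read; more negative B-score means stronger inhibition of depolarization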
TRPC4 spec 2 – mouse TRPC4 off-target activity of TRPC6 inhibitors, second screen | shares compounds with TRPC6 inhibitor | HEK293 TRPC4/MOR, membrane potential dye fluorescence; channel activated by saturating DAMGO dose | inhibition, % at 10 µM | 920 compounds, 42% hits;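 active = compounds whose fluorescence signal differed from control wells by over 3 SD, either direction, in both duplicate plates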
TRPC4 spec – mouse TRPC4 off-target activity of TRPC6 inhibitors; HEK293 TRPC4/mu-opioid, membrane potential fluorescence; 920 compounds, 61% hits; shares compounds with TRPC6 inhibitor; activity change, negative = inhibition, % at 10 µM;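 active = rise or fall in signal beyond 3 SD of buffer-only wells in both replicate plates, either sign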;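 note: integrated kinetic ratio of fluorescence range over baseline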
HEK293 MPD ctr 2-1 – parental HEK293 nonspecific activity of TRPC6 inhibitors, second screen; shares compounds with TRPC6 inhibitor; parental HEK293 membrane potential dye fluorescence; maximal acetylcholine challenge after compound addition; signal change vs control, % at 10 µM; 920 compounds, 31% hits;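 active = membrane potential signal moving either way by over 3 SD of the maximum-effect control, in both duplicate plates, meaning non-specific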
HEK293 MPD ctr-1 – checks TRPC6 inhibitor effects in parental HEK293 cells; shares compounds with TRPC6 inhibitor; parental HEK293 membrane potential dye fluorescence; membrane potential signal change, % at 10 µM; 920 compounds, 60% hits; AID 2780;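 active = membrane potential signal shifting up or down by more than 3 SD of buffer-only wells, on both duplicate plates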
HEK293 MPD ctr-2 – parental HEK293 nonspecific activity of TRPC6 modulators; 2,400 compounds, 51% hits; AID 488924; membrane potential dye fluorescence; membrane potential signal change, % at 10 µM; shares compounds with TRPC6 inhibitor;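 active = membrane potential signal moves up or down beyond 5 SD from buffer-only wells, on both duplicate plates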
HEK293 MPD ctr 2-2 – second check of TRPC6 modulator effects in parental HEK293 cells; membrane potential dye fluorescence; after compound, maximal acetylcholine stimulation; inhibition, % at 10 µM; 2,400 compounds, 14% hits; shares compounds with TRPC6 inhibitor;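 active = membrane potential signal drops by more than 5 SD from the mean control signal, in both duplicate plates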;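 note: plate controls were acetylcholine ECmax control wells for no effect and buffer only wells for full effect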
TRPC4/MOR mod – selectivity of TRPC6 modulators against mouse TRPC4 | shares compounds with TRPC6 inhibitor | HEK293 TRPC4/mu-opioid, membrane potential fluorescence | percent change from control (negative = decrease, positive = increase), % at 10 µM | 2,400 compounds, 69% hits;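 active = membrane potential signal moved up or down beyond 5 SD of buffer control wells, in both duplicate plates, actives on both sides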;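 note: plate controls were assay buffer wells for no effect and DAMGO maximal-effect wells for full effect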
TRPC4/MOR inh 2 – mouse TRPC4 off-target activity of TRPC6 modulators, second screen; 2,400 compounds, 55% hits; HEK293 TRPC4/mu-opioid, membrane potential dye fluorescence; stimulated with maximal-effect DAMGO; shares compounds with TRPC6 inhibitor; AID 488928; inhibition, % at 10 µM;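 active = drop in membrane potential signal beyond 5 SD of the control wells in both duplicate plates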;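 note: TRPC4 counter screen for TRPC6 hits run under conditions tuned for TRPC6 not TRPC4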
TRPC6 block conf – confirmation of mouse TRPC6 inhibitors. shares compounds with TRPC6 inhibitor. HEK293-TRPC6, membrane potential dye, ACh-evoked depolarization. inhibition, % at 10 µM. 3,300 compounds, 43% hits. AID 488960;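 active = fluorescence ratio falls more than 5 SD below the full-stimulation control mean, in both duplicate runs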;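 note: integrated fluorescence ratio of peak minus minimum over baseline after agonist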
TRPC6 act confirm – mouse TRPC6 activator confirmation; shares compounds with TRPC6 inhibitor; HEK293-TRPC6 membrane potential dye fluorescence, FDSS; activation, % at 10 µM; 2,800 compounds, 11% hits; AID 488961;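 active = ratio signal rise beyond 5 SD above unstimulated control wells' mean, seen in both duplicate runs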;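 note: plate controls were buffer EC0 wells for no effect and acetylcholine ECmax response for full effect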
* = called active by the depositor; i = inactive; / = not tested or not shown; + = active, no number. An excerpt weighted towards active compounds, which were near 2.3% of everything screened.

SMILES	TRPC4 agonist	TRPC6 act	TRPC4 block	TRPC4 potent	TRPC6 inhibitor	HEK293 MPD ctr-2	HEK293 MPD ctr 2-2	TRPC4/MOR mod	TRPC4/MOR inh 2	TRPC6 block conf	TRPC6 act confirm	others
COc1cccc2sc(N(CCN(C)C)C(=O)/C=C/c3cccs3)nc12	i	i	i	i	-6*	i	i	-9.5%*	71.5%*	43.0%*	i
NCCCC(=O)N1c2ccccc2Sc2ccc(Cl)cc21	i	i	i	i	-5.28*	i	i	i	54.0%*	64.0%*	i
Nc1nc(SCC(=O)NC2CCCCCC2)[nH]c(=O)c1-c1ccccc1	i	i	i	i	i	/	/	/	/	/	/
CCOC(=O)C1=C(CN2CCN(C(=O)c3ccco3)CC2)NC(=O)NC1c1ccc(F)cc1 (stereo not given)	i	i	i	i	i	/	/	/	/	/	/
Cc1c(OCC(=O)NCCCN2CCCC2=O)ccc2c3c(c(=O)oc12)CCCC3	i	i	i	i	i	/	/	/	/	/	/
S=C(N/N=C/c1ccco1)NC1CC2CCC1C2 (stereo not given)	i	i	i	i	i	/	/	/	/	/	/
Cc1ccc(SCCNC(=S)Nc2ccc(C)c(C)c2)cc1	i	i	i	i	-5.66*	+	+	-266.5%*	77.0%*	i	i
CCOC(=O)c1cnc2c(CC)cccc2c1NCCN1CCOCC1	i	i	i	i	i	/	/	/	/	/	/
COC(=O)c1ccccc1OCC(=O)NC1CCCCC1	i	i	i	i	-5.29*	i	i	8.0%*	i	i	/
COc1ccc(-c2nc(C#N)c(NCCCN(C)C)o2)cc1OC	i	i	i	i	-6.37*	i	i	i	i	i	i
Cn1c2ccc(F)cc2c2nnc(SCCN3CCCCC3)nc21	i	i	i	i	-7.39*	/	/	/	/	i	i	TRPC4 spec 2=76.5%*;TRPC4 spec=-12.5%*;HEK293 MPD ctr 2-1=16.5%*;HEK293 MPD ctr-1=-203.5%*
CCC[N+](CC#Cc1ccccc1)(CCC)CC(=O)c1ccc(Cl)cc1	i	i	i	i	-5.74*	332.0%*	i	77.0%*	52.5%*	67.5%*	/
O=C(COC(=O)c1c(Cl)cccc1Cl)NC1CCCCC1	i	12*	i	i	i	121.0%*	i	23.5%*	i	/	171.0%*

Assay outcomes as filed in PubChem.
